In series [1] the target is Cholinesterase (Homo sapiens, UniProt P06276). The series can be described thus: Inhibition of human BChE using BTC as substrate preincubated for 5 mins followed by substrate addition measured after 2 mins by Ellman's assay. Summed up: (§1)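 Ellman's method with DTNB chromogen, acetylthiocholine (AChE) or butyrylthiocholine (BChE) iodide substrate, in potassium phosphate buffer pH 8.0 (KOH-adjusted). Compounds were diluted from ethanol stocks, with a top final concentration of 10^-4 M. At least five concentrations (normally 10^-4–10^-9 M) were run, each in triplicate, read at 412 nm at 25 °C. IC50 values are from inhibition curves, as means of at least three determinations.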

Series [2] in a line: Antioxidant activity assessed as DPPH radical scavenging activity at 1 uM after 4 hrs by UV spectrophotometric analysis. Format: physicochemical. Summed up: (§2)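 DPPH radical at 0.1 mM in ethanol. Test compounds were in ethanol at 1–100 µM (1, 2, 10, 50, 100). Mixture lines used an equimolar (1:1) blend with ferulic acid. Absorbance was read at 517 nm before addition (Abs0) and after 4 h once stable (Abst). Scavenging % = (1 − Abst/Abs0) × 100.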
(In general: Loss of DPPH colour is used to gauge radical scavenging.)

Series [3] concerns PC-12. Put plainly: Neuroprotective effect in rat PC12 cells assessed as alleviation of H2O2 -induced toxicity after 24 hrs by MTT assay. The class given is functional, cell-based. The method in brief:
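PC12 cells (F-12, 10% FBS, 37 °C, 5% CO₂; 2000 cells/well, 24 h pre-culture) were co-treated with compound (0.1, 1, 10, 50; DMSO <0.5%) and H₂O₂ for 24 h. The mixture line used a 1:1 molar blend with ferulic acid. MTT for 4 h, formazan dissolved in DMSO, A540, blank-subtracted. Viability is % of control; three independent trials, mean ± SEM.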
(Tetrazolium dyes change colour on reduction, which living cells bring about.)

Series [4] is described as follows: Antioxidant activity assessed as DPPH radical scavenging activity at 100 uM after 4 hrs by UV spectrophotometric analysis. The class given is physicochemical. The method in brief:
as §2

The nature of series [5]: Antioxidant activity assessed as galvinoxyl radical scavenging activity at 100 uM after 19 hrs by UV spectrophotometric analysis. The class given is physicochemical. The method in brief: (§3)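 Galvinoxyl radical at 2 µM in ethanol, with compounds in ethanol at 1, 2, 10, 50 or 100 µM. Mixture lines used an equimolar (1:1) blend with ferulic acid. A428 was recorded before addition and after 19 h once stable. Percent radical scavenged = (1 − Abst/Abs0) × 100.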

Series [6] in a line: Cytotoxicity against rat PC12 cells at 0.1 to 50 uM incubated for 24 hrs by MTT assay. Format: cell-based. As to conditions: pc-12, 24 h. The method in brief:
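PC12 cells were grown in F-12 with 10% FBS and penicillin/streptomycin at 37 °C, 5% CO₂, seeded at 2000 cells/well and grown 24 h. Compounds were added from DMSO (final <0.5%) for 24 h. MTT (5 mg/mL) was added for 4 h, formazan dissolved in DMSO and A540 read after cell-free blank subtraction. Viability is % of control; three independent trials, mean ± SEM.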

Series [7] in a line: Antioxidant activity assessed as DPPH radical scavenging activity at 10 uM after 4 hrs by UV spectrophotometric analysis. Format: physicochemical. Summed up: as §2
Series [8] is described as follows: Antioxidant activity assessed as galvinoxyl radical scavenging activity at 10 uM after 19 hrs by UV spectrophotometric analysis. Format: physicochemical. The method in brief: as §3
Series [9] can be described thus: Antioxidant activity assessed as galvinoxyl radical scavenging activity at 50 uM after 19 hrs by UV spectrophotometric analysis. Format: physicochemical. The method in brief: as §3
Series [10] concerns the target Cholinesterase (Equus caballus, UniProt P81908). The series can be described thus: Inhibition of equine BChE using BTC as substrate preincubated for 5 mins followed by substrate addition measured after 2 mins by Ellman's assay. (DTNB colorimetry detects thiols as they appear.)
Series [11] can be described thus: Antioxidant activity assessed as galvinoxyl radical scavenging activity at 1 uM after 19 hrs by UV spectrophotometric analysis. The class given is physicochemical. The method in brief: as §3
A short description of series [12]: Antioxidant activity assessed as DPPH radical scavenging activity at 2 uM after 4 hrs by UV spectrophotometric analysis. The class given is physicochemical. Summed up:
as §2

A short description of series [13]: Antioxidant activity assessed as galvinoxyl radical scavenging activity at 2 uM after 19 hrs by UV spectrophotometric analysis. Format: physicochemical. The method in brief: as §3
For series [14], the target named is Acetylcholinesterase (Homo sapiens, UniProt P22303). The series can be described thus: Inhibition of human AChE using ATC as substrate preincubated for 5 mins followed by substrate addition measured after 2 mins by Ellman's assay. Summed up: as §1
Series [15] deals with PC-12. Put plainly: Neuroprotective effect in rat PC12 cells assessed as alleviation of amyloid beta42-induced toxicity after 24 hrs by MTT assay. Format: functional, cell-based. Summed up:
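Aβ42 was dissolved in hexafluoroisopropanol, dried to a film, taken up in F-12 and held at 4 °C for 24 h. PC12 cells (2000/well, 24 h pre-culture) were co-treated with this Aβ42 and compound (0.1–50; DMSO <0.5%) for 24 h. The mixture line used a 1:1 blend with ferulic acid. MTT for 4 h, A540; % of control, three independent trials, mean ± SEM.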

For series [16], the target named is Acetylcholinesterase (Electrophorus electricus, UniProt O42275). The series can be described thus: Inhibition of electric eel AChE using ATC as substrate preincubated for 5 mins followed by substrate addition measured after 2 mins by Ellman's assay.
Series [17] can be described thus: Antioxidant activity assessed as DPPH radical scavenging activity at 50 uM after 4 hrs by UV spectrophotometric analysis. The class given is physicochemical. The method in brief:
as §2

Molecules are shown by their SMILES.

Cholinesterase (Equus caballus, UniProt P81908), sequence (P81908 whole entry): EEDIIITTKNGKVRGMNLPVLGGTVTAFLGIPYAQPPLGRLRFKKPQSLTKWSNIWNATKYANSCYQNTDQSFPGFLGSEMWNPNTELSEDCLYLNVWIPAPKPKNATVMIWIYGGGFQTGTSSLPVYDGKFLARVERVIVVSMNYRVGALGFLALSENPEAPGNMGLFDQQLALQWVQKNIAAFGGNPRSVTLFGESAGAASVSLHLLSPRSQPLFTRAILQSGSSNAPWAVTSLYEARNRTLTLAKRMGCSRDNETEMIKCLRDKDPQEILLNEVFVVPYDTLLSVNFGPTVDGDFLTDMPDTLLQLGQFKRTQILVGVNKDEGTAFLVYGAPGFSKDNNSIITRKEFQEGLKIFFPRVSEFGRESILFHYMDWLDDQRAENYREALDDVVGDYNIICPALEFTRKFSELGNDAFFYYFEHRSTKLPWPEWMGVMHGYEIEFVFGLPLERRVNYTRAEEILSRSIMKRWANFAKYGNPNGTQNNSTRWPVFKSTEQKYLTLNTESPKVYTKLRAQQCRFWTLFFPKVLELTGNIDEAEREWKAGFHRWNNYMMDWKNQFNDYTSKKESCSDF
Acetylcholinesterase (Homo sapiens, UniProt P22303), sequence (P22303 whole entry): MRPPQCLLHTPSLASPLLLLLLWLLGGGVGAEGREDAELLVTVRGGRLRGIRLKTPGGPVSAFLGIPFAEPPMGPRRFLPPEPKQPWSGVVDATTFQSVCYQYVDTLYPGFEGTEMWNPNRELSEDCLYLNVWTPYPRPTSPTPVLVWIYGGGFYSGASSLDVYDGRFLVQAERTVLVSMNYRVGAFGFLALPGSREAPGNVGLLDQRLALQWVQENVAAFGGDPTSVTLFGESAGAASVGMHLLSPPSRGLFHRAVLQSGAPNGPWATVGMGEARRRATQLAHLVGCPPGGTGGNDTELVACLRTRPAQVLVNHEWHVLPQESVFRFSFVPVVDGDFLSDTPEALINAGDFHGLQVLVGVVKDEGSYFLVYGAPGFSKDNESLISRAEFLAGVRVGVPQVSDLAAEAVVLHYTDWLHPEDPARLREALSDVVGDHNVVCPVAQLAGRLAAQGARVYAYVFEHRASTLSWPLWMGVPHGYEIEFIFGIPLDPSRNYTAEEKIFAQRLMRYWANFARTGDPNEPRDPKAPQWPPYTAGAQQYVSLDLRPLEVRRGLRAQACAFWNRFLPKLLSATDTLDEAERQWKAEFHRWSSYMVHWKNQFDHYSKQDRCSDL
Acetylcholinesterase (Electrophorus electricus, UniProt O42275), sequence (O42275 whole entry): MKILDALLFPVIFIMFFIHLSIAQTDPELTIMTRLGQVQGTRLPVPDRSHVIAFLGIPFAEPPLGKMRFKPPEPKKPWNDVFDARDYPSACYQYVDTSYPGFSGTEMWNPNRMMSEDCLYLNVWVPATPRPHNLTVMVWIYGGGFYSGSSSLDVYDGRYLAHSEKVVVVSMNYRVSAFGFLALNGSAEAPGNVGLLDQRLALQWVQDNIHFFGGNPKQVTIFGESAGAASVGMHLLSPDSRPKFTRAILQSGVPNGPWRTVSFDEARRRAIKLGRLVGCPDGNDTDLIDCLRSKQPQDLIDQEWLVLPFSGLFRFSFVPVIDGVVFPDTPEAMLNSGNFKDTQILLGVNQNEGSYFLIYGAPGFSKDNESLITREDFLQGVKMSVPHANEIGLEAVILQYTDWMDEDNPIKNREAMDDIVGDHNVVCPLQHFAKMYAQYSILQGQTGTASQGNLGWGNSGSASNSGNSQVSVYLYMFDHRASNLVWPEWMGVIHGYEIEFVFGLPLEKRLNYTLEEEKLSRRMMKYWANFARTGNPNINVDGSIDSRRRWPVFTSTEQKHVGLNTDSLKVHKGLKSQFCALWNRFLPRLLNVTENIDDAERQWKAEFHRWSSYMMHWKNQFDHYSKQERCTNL
Cholinesterase (Homo sapiens, UniProt P06276), sequence (P06276 whole entry): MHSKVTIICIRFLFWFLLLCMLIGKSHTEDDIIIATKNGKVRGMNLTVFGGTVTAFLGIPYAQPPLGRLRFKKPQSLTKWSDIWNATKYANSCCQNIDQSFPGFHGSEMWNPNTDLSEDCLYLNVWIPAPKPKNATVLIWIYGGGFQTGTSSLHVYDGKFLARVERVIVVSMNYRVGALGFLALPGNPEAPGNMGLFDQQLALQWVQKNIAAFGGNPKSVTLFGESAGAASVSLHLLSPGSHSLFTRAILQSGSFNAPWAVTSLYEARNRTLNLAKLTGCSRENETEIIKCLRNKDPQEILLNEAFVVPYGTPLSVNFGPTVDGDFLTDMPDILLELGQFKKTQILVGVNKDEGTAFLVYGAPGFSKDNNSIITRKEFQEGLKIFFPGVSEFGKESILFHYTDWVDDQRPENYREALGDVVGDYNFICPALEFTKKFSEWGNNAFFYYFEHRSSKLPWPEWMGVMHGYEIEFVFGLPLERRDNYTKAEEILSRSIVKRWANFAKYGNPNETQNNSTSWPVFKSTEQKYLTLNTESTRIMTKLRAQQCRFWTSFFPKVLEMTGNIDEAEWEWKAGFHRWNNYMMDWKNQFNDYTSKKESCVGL

With `CCN(Cc1cccc2[nH]c3cc(Cl)ccc3c12)C(=O)/C=C/c1ccc(O)c(OC)c1`, the IC50 (in general, the concentration that inhibits the measured activity by half) at Cholinesterase [1] worked out at 2800 nM; against Cholinesterase [10] it was 3100 nM; at Acetylcholinesterase [14], 6900 nM; at Acetylcholinesterase [16], 1900 nM. Further, the Activity was 41.8% in [2]; “Dose-dependent effect” with PC-12 [3]; 91.9% in series [4]; 83.2% in [5]; “Non-toxic” in series [6]; 66% in series [7]. Besides, the Activity in [8] was 38.1%; in series [9], 57%; in [11] it was 8.3%; in series [12], 49.1%; in [13], 22.4%; with PC-12 [15] it was “Dose-dependent effect”. Besides, the Activity in series [17] stood at 77.3%.

For the origin of these results see ChEMBL document CHEMBL3751731, “Ferulic acid-carbazole hybrid compounds: Combination of cholinesterase inhibition, antioxidant and neuroprotection as multifunctional anti-Alzheimer agents” (Bioorg Med Chem, 2016).
